ChEMBL document CHEMBL4831482 (Eur J Med Chem, 2021)
Converted amounts (≈) assume the structure as drawn. The source made the active and inactive calls. No cut-off for these calls is given here. Where a SMILES comes first, the peptide text is derived from it. The star is where a group is joined. Boc = CC(C)(C)OC(=O)*

Legend:
Cryptococcus neoformans [1] = test: Antifungal activity against Cryptococcus neoformans ATCC 90113 assessed as inhibition of fungal growth by CLSI method; type: functional, organism-based
Candida albicans = test: Antifungal activity against Candida albicans ATCC 10231 assessed as inhibition of fungal growth by CLSI method; type: functional, organism-based
Aspergillus fumigatus = test: Antifungal activity against Aspergillus fumigatus ATCC 1022 assessed as inhibition of fungal growth by CLSI method; type: functional, organism-based
Klebsiella pneumoniae = test: Antibacterial activity against Klebsiella pneumoniae ATCC BAA1705 assessed as inhibition of bacterial growth by CLSI method; type: functional, organism-based
Vero = test: Cytotoxicity against African green monkey Vero cells assessed as reduction in cell viability incubated for 48 hrs by Neutral red assay; type: cell-based; conditions: chlorocebus sabaeus
Procedure, shortened: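 VERO monkey kidney cells seeded at 25,000 cells/well and incubated 24 h to confluency. Peptide added, then a further 48 h incubation. Viability read by neutral red uptake.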

[2] = Aggregation property of the compound in PBS assessed as particle size at pH 7.4 measured after 4 hrs by dynamic light scattering analysis (reference value: 802 nm); type: physicochemical; conditions: buffer, pH 7.4, 4 h
[3] = Aggregation property of the compound in PBS assessed as polydispersity index at pH 7.4 by dynamic light scattering analysis (reference value: 0.383); type: physicochemical; conditions: buffer
Cell membrane [4] = test: Induction of membrane permeabilization and disruption in Cryptococcus neoformans ATCC350 assessed as increase in green fluorescence intensity using FITC-labeled compound at MIC measured after 1 hr by confocal laser scanning microscopic analysis; type: subcellular
Cryptococcus neoformans [5] = test: Potency index, ratio of Amphotericin B IC50 to test compound IC50 for antifungal activity against Cryptococcus neoformans ATCC 90113 assessed as inhibition of fungal growth by CLSI method; type: functional
Staphylococcus aureus = test: Antibacterial activity against methicillin-resistant Staphylococcus aureus ATCC 33591 assessed as inhibition of bacterial growth by CLSI method; type: functional, organism-based
Enterococcus = test: Antibacterial activity against vancomycin resistant Enterococcus ATCC MP-1 assessed as inhibition of bacterial growth by CLSI method; type: functional, organism-based
Escherichia coli = test: Antibacterial activity against Escherichia coli ATCC 35218 assessed as inhibition of bacterial growth by CLSI method; type: functional, organism-based
Pseudomonas aeruginosa = test: Antibacterial activity against Pseudomonas aeruginosa ATCC 27853 assessed as inhibition of bacterial growth by CLSI method; type: functional, organism-based
Cryptococcus neoformans [6] = test: Potency index, ratio of Amphotericin B MIC to test compound MIC for antifungal activity against Cryptococcus neoformans ATCC 90113 assessed as inhibition of fungal growth by CLSI method; type: functional
Lipid bilayer [7] = test: Binding affinity to bacterial membrane mimic EPYC/EPYG (7:3) small unilamellar vesicle assessed as Stern-Volmer quenching constant by tryptophan quenching analysis
Lipid bilayer [8] = test: Binding affinity to mammalian membrane mimic EPYC/cholesterol (10:1) small unilamellar vesicle assessed as Stern-Volmer quenching constant by tryptophan quenching analysis
[9] = Aggregation property of the compound in PBS assessed as particle size at pH 7.4 measured after 4 hrs by dynamic light scattering analysis (reference value: 2073 nm); type: physicochemical; conditions: buffer, pH 7.4, 4 h
[10] = Aggregation property of the compound in PBS assessed as polydispersity index at pH 7.4 by dynamic light scattering analysis (reference value: 0.333); type: physicochemical; conditions: buffer
Cell wall = test: Disruption of Cell wall in Cryptococcus neoformans ATCC350 by HR-TEM analysis; type: subcellular
Cell membrane [11] = test: Disruption of Plasma membrane in Cryptococcus neoformans ATCC350 by HR-TEM analysis; type: cell membranes
Cryptococcus neoformans [12] = test: Disruption of capsule in Cryptococcus neoformans ATCC350 by HR-TEM analysis
Cell membrane [13] = test: Induction of membrane permeabilization in Cryptococcus neoformans ATCC350 assessed as increase in red fluorescence intensity at MIC measured after 1 hr by propidium iodide staining based confocal laser scanning microscopic analysis; type: subcellular
Procedure, shortened: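 Cells centrifuged, resuspended in PBS pH 7.4 and stained with propidium iodide. Confocal imaging at >560 nm, with untreated cells as control.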

Cryptococcus neoformans [14] = test: Induction of DNA damage in Cryptococcus neoformans ATCC350 assessed as nuclear and chromatin fragmentation by measuring reduction in blue fluorescence intensity at MIC measured after 1 hr by DAPI staining based confocal laser scanning microscopic analysis; type: functional, organism-based
Procedure, shortened: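 Cells centrifuged, resuspended in PBS and stained with DAPI (3.01 µM, 10 min). Confocal imaging at Ex/Em 350/470 nm, with untreated cells as control.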

Cell membrane [15] = test: Induction of pore formation in Cryptococcus neoformans ATCC350 assessed as membrane permeabilization by measuring release of intracellular material at MIC by scanning electron microscopy; type: subcellular

Structure (SMILES)	IC50 (Cryptococcus neoformans [1]) [µg/mL]	Activity (Candida albicans)	Activity (Aspergillus fumigatus)	Activity (Klebsiella pneumoniae)	Activity (Vero) [µg/mL]	Activity (Cell membrane [4])	MIC (Cryptococcus neoformans [1]) [µg/mL]	IC50 (Staphylococcus aureus) [µg/mL]	MIC (Staphylococcus aureus) [µg/mL]	IC50 (Enterococcus) [µg/mL]	MIC (Enterococcus) [µg/mL]	IC50 (Escherichia coli) [µg/mL]	IC50 (Pseudomonas aeruginosa) [µg/mL]	other results
COC(=O)[C@H](CCCNC(=N)N)NC(=O)[C@H](Cc1c[nH]c2ccccc12)NC(=O)[C@H](Cc1c[nH]cn1)NC(=O)OC(C)(C)C (Boc-His-Trp-Arg-OMe)	> 20	inactive	inactive	inactive	> 10	inactive	–	–	–	–	–	–	–	Activity [2]: 108 nm; Activity [3]: 0.922
CCCCc1ccc(-c2nc(C[C@H](N)C(=O)N[C@@H](Cc3c[nH]c4ccccc34)C(=O)N[C@@H](CCCNC(=N)N)C(=O)OC)c[nH]2)cc1.Cl.Cl	0.37	inactive	inactive	inactive	> 10	Active	0.63	8.74	10	15.4	20	15.6	> 20	Ratio IC50 (Cryptococcus neoformans [5]): 2; MIC (Escherichia coli): > 20 µg/mL; Ratio (Cryptococcus neoformans [6]): 2; KSV (Lipid bilayer [7]): 6.68; KSV (Lipid bilayer [8]): 146; Activity [9]: 2792 nm; Activity [10]: 0.584; Activity (Cell wall): Active; Activity (Cell membrane [11]): Active; Activity (Cryptococcus neoformans [12]): Active; Activity (Cell membrane [13]): Active; Activity (Cryptococcus neoformans [14]): Active; Activity (Cell membrane [15]): Active
CCCCc1ccc(-c2nc(C[C@H](NC(=O)OC(C)(C)C)C(=O)N[C@@H](Cc3c[nH]c4ccccc34)C(=O)N[C@@H](CCCNC(=N)N)C(=O)NCc3ccccc3)c[nH]2)cc1	1.98 (≈ 2.42 µM)	inactive	inactive	inactive	> 10	–	2.5 (≈ 3.05 µM)	9.13 (≈ 11.1 µM)	10 (≈ 12.2 µM)	7.38 (≈ 9.01 µM)	10 (≈ 12.2 µM)	> 20	> 20	–
